# ChEMBL document CHEMBL1649213, “The arabinosyltransferase EmbC is inhibited by ethambutol in Mycobacterium tuberculosis” (2009)
# Activity calls are given as the source filed them. No cut-off for these calls is given here.
# Tests used:
# [1] = test system: Mycolicibacterium smegmatis; test: Antimicrobial activity against Mycobacterium smegmatis expressing EmbC M286V mutant gene at 32 ug/ml after 48 hrs; type: functional, organism-based
# [2] = test system: Mycolicibacterium smegmatis; test: Antimicrobial activity against Mycobacterium smegmatis expressing EmbC M286L mutant gene at 32 ug/ml after 48 hrs; type: functional, organism-based
# [3] = test system: Mycolicibacterium smegmatis; test: Antimicrobial activity against Mycobacterium smegmatis expressing EmbC M286L mutant gene after 48 hrs by agar proportion method; type: functional
# [4] = test system: Mycobacterium tuberculosis; test: Antimicrobial activity against Mycobacterium tuberculosis expressing EmbC gene after 48 hrs; type: functional
# [5] = test system: Mycobacterium tuberculosis; test: Inhibition of Mycobacterium tuberculosis EmbC assessed as effect on LAM production at 1 ug/ml after 2 hrs by immunoblotting
# In short: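 M. tuberculosis grown in 7H9 plus 10% OADC with hygromycin 100 µg/ml, kanamycin 20 µg/ml and EMB 0 to 128 µg/ml for 14 days. Cells extracted in phenol-water (1:1) at 80°C for 2 h, then chloroform added. Aqueous phase run on denaturing, nonreducing acrylamide gels with periodic acid-Schiff staining or CS-35 anti-LAM immunoblot.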
# [6] = test system: Mycobacterium tuberculosis; test: Antimicrobial activity against Mycobacterium tuberculosis embA gene after 48 hrs by agar proportion method; type: functional
# [7] = test system: Mycolicibacterium smegmatis; test: Antimicrobial activity against Mycobacterium smegmatis expressing EmbC M286I mutant gene at 32 ug/ml; type: functional, organism-based
# [8] = test system: Mycolicibacterium smegmatis; test: Antimicrobial activity against Mycobacterium smegmatis expressing EmbC gene after 48 hrs by agar proportion method; type: functional, organism-based
# [9] = test system: T1, Probable arabinosyltransferase A (Mycobacterium smegmatis (strain ATCC 700084 / mc(2)155)), A0R612 [D280G]; test: Inhibition of Mycobacterium smegmatis EmbC D280G mutant assessed as effect on LAM production at 32ug/ml after 2 hrs by immunoblotting; details: Mycolicibacterium smegmatis
# T1 sequence (whole entry): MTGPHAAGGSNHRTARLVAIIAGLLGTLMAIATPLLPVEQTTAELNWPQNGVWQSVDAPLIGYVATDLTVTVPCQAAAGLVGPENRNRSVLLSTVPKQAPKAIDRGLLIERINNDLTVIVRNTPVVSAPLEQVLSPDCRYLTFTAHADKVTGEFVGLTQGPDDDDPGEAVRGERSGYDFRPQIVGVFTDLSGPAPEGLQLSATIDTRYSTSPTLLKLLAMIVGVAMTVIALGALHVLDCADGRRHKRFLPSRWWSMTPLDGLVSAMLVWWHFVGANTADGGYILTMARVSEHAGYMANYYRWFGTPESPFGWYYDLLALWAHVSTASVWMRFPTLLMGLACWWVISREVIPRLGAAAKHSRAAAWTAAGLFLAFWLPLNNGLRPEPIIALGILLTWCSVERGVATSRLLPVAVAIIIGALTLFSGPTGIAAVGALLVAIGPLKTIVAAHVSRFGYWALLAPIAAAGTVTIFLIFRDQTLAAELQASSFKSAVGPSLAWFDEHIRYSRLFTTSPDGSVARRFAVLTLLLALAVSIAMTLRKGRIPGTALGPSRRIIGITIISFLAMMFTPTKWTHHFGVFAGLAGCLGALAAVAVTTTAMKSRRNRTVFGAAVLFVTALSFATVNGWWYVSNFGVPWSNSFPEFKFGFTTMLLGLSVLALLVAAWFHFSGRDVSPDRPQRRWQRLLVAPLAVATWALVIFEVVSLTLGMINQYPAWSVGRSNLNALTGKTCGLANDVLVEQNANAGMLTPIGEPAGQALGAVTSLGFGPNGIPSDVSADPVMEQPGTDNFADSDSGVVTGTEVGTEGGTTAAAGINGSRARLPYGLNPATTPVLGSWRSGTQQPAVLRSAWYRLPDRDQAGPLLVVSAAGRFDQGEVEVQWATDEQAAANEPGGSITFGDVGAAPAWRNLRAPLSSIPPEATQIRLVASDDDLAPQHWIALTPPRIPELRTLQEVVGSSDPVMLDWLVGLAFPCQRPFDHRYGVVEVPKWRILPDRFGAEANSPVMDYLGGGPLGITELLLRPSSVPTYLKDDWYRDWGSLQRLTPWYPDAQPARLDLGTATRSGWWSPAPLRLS
# [10] = test system: Mycolicibacterium smegmatis; test: Antimicrobial activity against Mycobacterium smegmatis expressing EmbC M286V mutant gene after 48 hrs by agar proportion method; type: functional
# [11] = test system: Mycolicibacterium smegmatis; test: Antimicrobial activity against Mycobacterium smegmatis expressing EmbC M286I mutant gene after 48 hrs by agar proportion method; type: functional
# [12] = test system: Mycolicibacterium smegmatis; test: Antimicrobial activity against Mycobacterium smegmatis expressing EmbC D280G mutant gene at 32 ug/ml after 48 hrs; type: functional, organism-based
# [13] = test system: Mycobacterium tuberculosis; test: Antimicrobial activity against Mycobacterium tuberculosis expressing EmbC gene after 48 hrs by agar proportion method; type: functional
# [14] = test system: Mycolicibacterium smegmatis; test: Antimicrobial activity against Mycobacterium smegmatis expressing EmbC D280G mutant gene after 48 hrs by agar proportion method; type: functional
smiles,measurement,setting,value
CC[C@@H](CO)NCCN[C@@H](CC)CO [ETHAMBUTOL],Activity,[1],inactive
same,Activity,[2],inactive
same,MIC,[3],64 µg/mL
same,MIC,[4],3 µg/mL
same,inhibition,[5],Active
same,MIC,[6],3 µg/mL
same,Activity,[7],inactive
same,MIC,[8],inactive
same,inhibition,[9],Active
same,MIC,[10],32 µg/mL
same,MIC,[11],32 µg/mL
same,Activity,[12],inactive
same,MIC90,[13],1 µg/mL
same,MIC,[14],64 µg/mL
